How the values were obtained:
[1] = system: K562; experiment: Antiproliferative activity against human K562 cells assessed as inhibition of cell growth incubated for 72 hrs by resazurin dye based assay; format: functional; details: K562, 72 h
Procedure, shortened: (§1)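 Logarithmic-phase cells were seeded at 5000 per well and treated 24 h later, in triplicate, with various concentrations for 72 h. MOLM14 lines were grown in RPMI with 10 % FBS, and other lines per provider instructions, all at 37 °C and 5 % CO2. Resazurin was then added for 4–6 h and fluorescence read. GI50 was taken from percent growth versus DMSO control, fitted with a variable-slope normalized-response model; at least three runs.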

[2] = system: MOLM-14; experiment: Antiproliferative activity against human MOLM-14 cells assessed as inhibition of cell growth incubated for 72 hrs by resazurin dye based assay; format: functional; details: MOLM-14, 72 h; procedure, shortened: as §1
[3] = system: MOLM-14; experiment: Antiproliferative activity against human MOLM-14 cells harboring FLT3-D835Y mutant assessed as inhibition of cell growth incubated for 72 hrs by resazurin dye based assay; format: functional; details: MOLM-14, 72 h; procedure, shortened: as §1
[4] = system: MOLM-14; format: functional, cell-based; details: Homo sapiens, MOLM-14, 72 h
[5] = molecular target: T1, Receptor-type tyrosine-protein kinase FLT3 (Homo sapiens, UniProt P36888); experiment: Inhibition of FLT3 (unknown origin) by bioluminescent ADP-Glo assay
T1 sequence (P36888 whole entry): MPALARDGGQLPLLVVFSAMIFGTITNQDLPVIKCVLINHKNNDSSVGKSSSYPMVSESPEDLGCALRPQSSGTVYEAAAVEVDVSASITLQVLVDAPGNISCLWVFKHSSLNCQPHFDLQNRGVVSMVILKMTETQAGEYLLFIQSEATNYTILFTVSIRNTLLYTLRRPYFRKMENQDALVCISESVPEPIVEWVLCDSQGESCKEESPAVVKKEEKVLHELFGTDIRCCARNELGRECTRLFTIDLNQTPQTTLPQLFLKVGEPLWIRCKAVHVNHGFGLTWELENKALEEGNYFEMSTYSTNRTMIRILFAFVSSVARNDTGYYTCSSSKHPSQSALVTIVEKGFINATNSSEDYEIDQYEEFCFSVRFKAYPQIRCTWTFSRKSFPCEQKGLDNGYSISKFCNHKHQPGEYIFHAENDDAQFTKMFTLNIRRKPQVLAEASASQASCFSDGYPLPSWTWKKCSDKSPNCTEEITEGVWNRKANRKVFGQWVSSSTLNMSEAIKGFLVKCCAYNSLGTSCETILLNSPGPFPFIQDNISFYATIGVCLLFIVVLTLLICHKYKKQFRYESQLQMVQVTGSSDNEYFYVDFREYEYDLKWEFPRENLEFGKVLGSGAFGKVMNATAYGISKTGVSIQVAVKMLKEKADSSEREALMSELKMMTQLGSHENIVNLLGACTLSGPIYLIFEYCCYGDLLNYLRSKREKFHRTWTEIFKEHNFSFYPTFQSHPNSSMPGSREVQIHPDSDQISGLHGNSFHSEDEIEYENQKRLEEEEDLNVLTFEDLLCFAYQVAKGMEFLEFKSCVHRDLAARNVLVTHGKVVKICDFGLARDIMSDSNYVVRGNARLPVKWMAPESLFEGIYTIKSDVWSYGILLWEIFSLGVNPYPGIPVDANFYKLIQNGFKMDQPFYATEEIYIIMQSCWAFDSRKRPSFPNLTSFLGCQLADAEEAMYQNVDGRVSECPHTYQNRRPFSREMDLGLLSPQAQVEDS

[6] = Cytotoxicity against HEK293 cells lacking FLT3 activating mutations assessed as inhibition of cell growth incubated for 72 hrs by resazurin dye based assay; format: toxicity; details: human; procedure, shortened: as §1
[7] = system: MDA-MB-231; experiment: Antiproliferative activity against human MDA-MB-231 cells lacking FLT3 activating mutations assessed as inhibition of cell growth incubated for 72 hrs by resazurin dye based assay; format: functional; details: MDA-MB-231, 72 h; procedure, shortened: as §1

Row | SMILES | IC50 [1] [nM] | IC50 [2] [nM] | IC50 [3] [nM] | IC50 [4] [nM] | IC50 [5] [nM] | IC50 at 72 h [6] [nM] | IC50 [7] [nM]
1 | CCc1nc(C(N)=O)c(Nc2ccc(N3CCC(N4CCN(C)CC4)CC3)c(OC)c2)nc1NC1CCOCC1 [GILTERITINIB] | > 1000 | – | – | – | – | – | –
2 | COc1ccccc1Nc1cccc(-c2cnc3cc(-c4cnn(C)c4)ccn23)n1 | 274 | 2.38 | 1.65 | 14.4 | – | – | –
3 | C=Cc1ccc(Nc2cccc(-c3cnc4cc(-c5cnn(C)c5)ccn34)n2)cc1 | > 1000 | 6.76 | 4.39 | 90.7 | – | – | –
4 | CC(C)c1ccc(Nc2cccc(-c3cnc4cc(-c5cnn(C)c5)ccn34)n2)cc1 | > 1000 | 13.5 | 8.91 | 142 | – | – | –
5 | CCOC(=O)Cc1ccc(Nc2cccc(-c3cnc4cc(-c5cnn(C)c5)ccn34)n2)cc1 | > 1000 | 99 | 121 | > 1000 | – | – | –
6 | CC(C)(C)c1ccc(Nc2cccc(-c3cnc4cc(-c5ccc(S(C)(=O)=O)cc5)ccn34)n2)cc1 | > 1000 | 110 | 203 | > 1000 | – | – | –
7 | Cn1cc(-c2ccn3c(-c4cccc(Nc5ccc(OCCN6CCCC6)cc5)n4)cnc3c2)cn1 | > 1000 | 0.77 | 2.21 | 12.5 | – | – | –
8 | Cn1cc(-c2ccn3c(-c4ccc(Cl)cc4)cnc3c2)cn1 | > 1000 | 16.9 | 166 | 293 | – | – | –
9 | Cn1cc(-c2ccn3c(-c4cccc(Cl)n4)cnc3c2)cn1 | > 1000 | 28.7 | 228 | 458 | – | – | –
10 | Cn1cc(-c2ccn3c(-c4cccc(NC5CCN(C(=O)OC(C)(C)C)CC5)n4)cnc3c2)cn1 | > 1000 | 17.2 | 18.2 | 97.5 | – | – | –
11 | Cn1cc(-c2ccn3c(-c4cccc(Nc5ccc6c(c5)OCCO6)n4)cnc3c2)cn1 | > 1000 | 1.72 | 0.87 | 9.98 | – | – | –
12 | Cn1cc(-c2ccn3c(-c4cccc(Nc5ccc(C(F)(F)F)cc5)n4)cnc3c2)cn1 | > 1000 | 33.3 | 18.9 | 160 | – | – | –
13 | Cn1cc(-c2ccn3c(-c4cccc(Nc5ccc(OCCN6CCCCC6)cc5)n4)cnc3c2)cn1 | > 1000 | 0.19 | 0.77 | 9.8 | – | – | –
14 | Cn1nc(C(C)(C)C)cc1Nc1cccc(-c2cnc3cc(-c4ccc(S(C)(=O)=O)cc4)ccn23)n1 | 688 | 4.3 | 5.32 | 54.2 | – | – | –
15 | COc1cc2/c(=N/c3ccc(Br)cc3F)nc[nH]c2cc1OCC1CCN(C)CC1 [VANDETANIB] | – | – | – | > 20000 | – | – | –
16 | Cn1cc(-c2ccn3c(-c4cccc(Nc5ccc(OCCN6CCOCC6)cc5)n4)cnc3c2)cn1 | > 1000 | 1 | 1.83 | 7.1 | – | – | –
17 | Cn1cc(-c2ccn3c(-c4cccc(NCc5c(F)cccc5F)n4)cnc3c2)cn1 | 119 | 1.31 | 5.9 | 566 | – | – | –
18 | CCc1ccc(Nc2cccc(-c3cnc4cc(-c5cnn(C)c5)ccn34)n2)cc1 | 927 | 9.03 | 3.62 | 294 | – | – | –
19 | Cn1cc(-c2ccn3c(-c4cccc(Nc5cccc(C(F)(F)F)c5)n4)cnc3c2)cn1 | 132 | 2.24 | 3.2 | 28.9 | – | – | –
20 | Cn1cc(-c2ccn3c(-c4cccc(Nc5ccc(N6CCOCC6)cc5)n4)cnc3c2)cn1 | > 1000 | 3.25 | 1.41 | 238 | – | – | –
21 | Cc1ccc(-n2nc(C(C)(C)C)cc2Nc2cccc(-c3cnc4cc(-c5cnn(C)c5)ccn34)n2)cc1 | > 1000 | 162 | 414 | > 1000 | – | – | –
22 | COc1cc(Nc2cccc(-c3cnc4cc(-c5cnn(C)c5)ccn34)n2)cc(OC)c1OC | 960 | 6.95 | 27.5 | 105 | – | – | –

Row | SMILES | IC50 [1] [nM] | IC50 [2] [nM] | IC50 [3] [nM] | IC50 [4] [nM] | IC50 [5] [nM] | IC50 at 72 h [6] [nM] | IC50 [7] [nM]
23 | Cn1cc(-c2ccn3c(-c4cccc(Nc5cnccn5)n4)cnc3c2)cn1 | 115 | 4.03 | 2.46 | 259 | – | – | –
24 | COc1ccc(Nc2cccc(-c3cnc4cc(-c5cnn(C)c5)ccn34)n2)cc1OC | 969 | 2.49 | 4.64 | 14 | 6.63 | > 1000 | > 1000
25 | Cn1cc(-c2ccn3c(-c4cccc(N5CCN(C(=O)OC(C)(C)C)CC5)n4)cnc3c2)cn1 | > 1000 | 51.9 | 259 | 794 | – | – | –
26 | COC(=O)c1ccc(C)c(Nc2cccc(-c3cnc4cc(-c5cnn(C)c5)ccn34)n2)c1 | > 1000 | 233 | 177 | > 1000 | – | – | –
27 | Cn1cc(-c2ccn3c(-c4cccc(Nc5ccccc5C(F)(F)F)n4)cnc3c2)cn1 | 262 | 0.95 | 0.31 | 184 | – | – | –
28 | Cc1ccc(-n2nc(C(C)(C)C)cc2Nc2cccc(-c3cnc4cc(-c5ccc(S(C)(=O)=O)cc5)ccn34)n2)cc1 | > 1000 | 278 | 613 | > 1000 | – | – | –
29 | Cn1cc(-c2ccn3c(-c4cccc(Nc5ccc(Cl)cc5)n4)cnc3c2)cn1 | 736 | 28.8 | 23.1 | 337 | – | – | –
30 | CC1CN(c2cccc(-c3cnc4cc(-c5cnn(C)c5)ccn34)n2)CCN1C(=O)OC(C)(C)C (stereo not drawn) | > 1000 | 101 | 353 | 426 | – | – | –
31 | Cn1cc(-c2ccn3c(-c4cccc(Cl)c4)cnc3c2)cn1 | > 1000 | 29.5 | 591 | 304 | – | – | –
32 | Cn1cc(-c2ccn3c(-c4cccc(Nc5cc(C(C)(C)C)nn5-c5ccc(F)cc5)n4)cnc3c2)cn1 | > 1000 | 18 | 56 | > 1000 | – | – | –
33 | Cn1cc(-c2ccn3c(-c4cccc(Nc5ccc6c(c5)OCO6)n4)cnc3c2)cn1 | – | 6.09 | 4.91 | 920 | – | – | –
34 | Cn1cc(-c2ccn3c(-c4cccc(Nc5ccc(OC(F)(F)F)cc5)n4)cnc3c2)cn1 | > 1000 | 19.3 | 49.9 | 462 | – | – | –
35 | Cn1cc(-c2ccn3c(-c4cccc(Nc5ccc(C#N)cc5)n4)cnc3c2)cn1 | > 1000 | 18.3 | 48 | 135 | – | – | –
36 | Cn1cc(-c2ccn3c(-c4cccc(Nc5cc(C(C)(C)C)nn5C)n4)cnc3c2)cn1 | 210 | 3.8 | 2.59 | 32.6 | – | – | –
37 | COc1cc(Nc2cccc(-c3cnc4cc(-c5ccc(S(C)(=O)=O)cc5)ccn34)n2)cc(OC)c1OC | > 1000 | – | 43.9 | 130 | 94.6 | > 1000 | > 1000
38 | Cn1cc(-c2ccn3c(-c4cccc(Nc5ccc([N+](=O)[O-])cc5)n4)cnc3c2)cn1 | 923 | 6.82 | 5.19 | 314 | – | – | –
39 | CCN(CC)CCOc1ccc(Nc2cccc(-c3cnc4cc(-c5cnn(C)c5)ccn34)n2)cc1 | 924 | 0.51 | 0.87 | 7.42 | – | – | –
40 | Cn1cc(-c2ccn3c(-c4cccc(Nc5ccc(C(C)(C)C)cc5)n4)cnc3c2)cn1 | > 1000 | – | 41.9 | > 1000 | – | – | –
41 | Cn1cc(-c2ccn3c(-c4ccccc4Cl)cnc3c2)cn1 | > 1000 | 397 | > 1000 | > 1000 | – | – | –
42 | Cn1cc(-c2ccn3c(-c4cccc(Nc5ccc(C(=O)OC(C)(C)C)cc5)n4)cnc3c2)cn1 | > 1000 | 76.6 | 76.6 | 792 | – | – | –
43 | Cc1ccc(Nc2cccc(-c3cnc4cc(-c5cnn(C)c5)ccn34)n2)cc1 | 219 | – | 5.67 | 18.9 | – | – | –
